The text below walks through data of ChEMBL document CHEMBL4196138, “Antiproliferative Carvotacetones from Sphaeranthus africanus” (J Nat Prod, 2018).

One assay deals with HEK293. Put plainly: Cytotoxicity against HEK293 cells after 72 hrs by XTT assay. The assay is classed as cell-based. The following applies: Homo sapiens, HEK293, 72 h. A digest of the protocol:
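HEK-293 cells in DMEM:Ham's F12 (1:1) with 2 mM L-glutamine, 10% FBS, and 1% penicillin/streptomycin at 37 °C in 5% CO2. 10 000 cells/well were treated 72 h with compounds from DMSO stocks (final DMSO 0.5%; vehicle controls). XTT plus electron coupling reagent was added and read photometrically. IC50 from a four-parameter logistic fit; mean ± SEM of six independent experiments.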

In another assay the test system is CCRF-CEM. Nature of the assay: Cytotoxicity against human CCRF-CEM cells after 72 hrs by XTT assay. Format: functional, cell-based. A digest of the protocol: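 CCRF-CEM leukemia cells in RPMI 1640 with 2 mM L-glutamine, 10% FBS, and penicillin/streptomycin at 37 °C in 5% CO2. 10 000 cells/well were exposed 72 h to a concentration series (final DMSO 0.5%, vehicle control; vinblastine 0.01 μM as positive control). XTT was read photometrically after 4 h. Four-parameter logistic IC50; mean ± SEM, n = 6 independent experiments.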

The next assay has as its system MDA-MB-231. Nature of the assay: Cytotoxicity against human MDA-MB-231 cells after 72 hrs by XTT assay. The assay is classed as functional, cell-based. The following applies: MDA-MB-231, 72 h. A digest of the protocol: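 MDA-MB-231 breast cancer cells kept in RPMI 1640 with 2 mM L-glutamine, 10% FBS, and penicillin/streptomycin at 37 °C in 5% CO2. 5000 cells/well were grown overnight, then exposed 72 h to compounds (final DMSO 0.5%, vehicle control; vinblastine 0.01 μM as positive control). Photometric XTT readout after 1.5 h. Four-parameter logistic IC50; six independent experiments, mean ± SEM.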

For a further assay, the system named is U-251. Put plainly: Cytotoxicity against human U251 cells after 72 hrs by XTT assay. Format: functional, cell-based. The following applies: U-251, 72 h. A digest of the protocol:
(§1)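 HCT-116 and U-251 cells grown in high-glucose DMEM with 4 mM L-glutamine, 10% FBS, and 1% penicillin/streptomycin at 37 °C in 5% CO2. 5000 cells/well were attached overnight, then treated 72 h (final DMSO 0.5%; vinblastine 0.01 μM as positive control). XTT was measured photometrically 1.5 h after addition. IC50 by four-parameter logistic fit; mean ± SEM of six independent experiments.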

The subject of another assay is HCT-116. Nature of the assay: Cytotoxicity against human HCT116 cells after 72 hrs by XTT assay. Format: functional, cell-based. To be noted: HCT-116, 72 h. The method in brief: as §1

For `C/C=C(/C)C(=O)O[C@@H]1C(=O)C(CO)=C[C@@H](OC(=O)/C(C)=C/C)[C@H]1C(C)C`, the IC50 came to 3000 nM with HEK293; 1300 nM in the assay with CCRF-CEM; 2000 nM with MDA-MB-231; 2100 nM in the assay with U-251; 2500 nM in the assay on HCT-116.

Regarding `C/C=C(/C)C(=O)O[C@@H]1C=C(CO)C(=O)[C@@H](O)[C@@H]1C(C)C`, the IC50 with HEK293 amounted to 5500 nM; in the assay on CCRF-CEM, 1500 nM; with MDA-MB-231 it was 6500 nM; in the assay on U-251, 4300 nM; with HCT-116, 9500 nM.

As to `C/C=C(/C)C(=O)O[C@@H]1C(=O)C(CO)=C[C@@H](OC(=O)/C(C)=C\C)[C@H]1C(C)C`, the IC50 in the assay on HEK293 worked out at 2500 nM; in the assay with CCRF-CEM, 800 nM; with MDA-MB-231, 1800 nM; with U-251 it was 3000 nM; in the assay with HCT-116 it was 3900 nM.

`C/C=C(/C)C(=O)O[C@@H]1C=C(CO)C(=O)[C@@H](OC(=O)[C@](C)(O)[C@@H](C)Cl)[C@@H]1C(C)C`: the IC50 turned out to be 2800 nM in the assay on HEK293; 600 nM in the assay with CCRF-CEM; 1500 nM in the assay on MDA-MB-231; 2100 nM in the assay on U-251; 2900 nM in the assay with HCT-116.

In the case of `C/C=C(/C)C(=O)O[C@@H]1C=C(CO)C(=O)[C@@H](OC(=O)[C@]2(C)O[C@@H]2C)[C@@H]1C(C)C`, the IC50 was 3000 nM with HEK293; 1200 nM in the assay with CCRF-CEM; 2000 nM in the assay on MDA-MB-231; 2900 nM in the assay with U-251; 2600 nM in the assay with HCT-116.

`CC[C@]1(O)C[C@@H]2CN(CCc3c([nH]c4ccccc34)[C@@](C(=O)OC)(c3cc4c(cc3OC)N(C)[C@H]3[C@@](O)(C(=O)OC)[C@H](OC(C)=O)[C@]5(CC)C=CCN6CC[C@]43[C@@H]65)C2)C1` [VINBLASTINE]: the results for the IC50 with HEK293 and with HCT-116 were 27 nM and 8.7 nM, respectively.
